Experiments:
Details in all cases: stereoisomer not certain
O5AN1 = tested on: T1, O5AN1
T1 sequence (whole entry): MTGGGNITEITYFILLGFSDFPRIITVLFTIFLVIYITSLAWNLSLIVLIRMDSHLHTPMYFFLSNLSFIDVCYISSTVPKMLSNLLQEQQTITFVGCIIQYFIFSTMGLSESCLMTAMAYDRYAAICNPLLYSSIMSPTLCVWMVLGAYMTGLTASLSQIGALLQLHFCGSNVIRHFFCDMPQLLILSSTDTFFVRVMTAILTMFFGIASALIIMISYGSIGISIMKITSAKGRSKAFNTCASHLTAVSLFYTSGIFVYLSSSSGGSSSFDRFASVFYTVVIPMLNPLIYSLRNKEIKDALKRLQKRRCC
Outline: (§1)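 Each receptor–molecule pair is labelled responsive or non-responsive (inactive) according to whether the original authors judged the measured signal statistically different from baseline. The data were taken from the main text and supplementary material of published papers and checked for typos and inconsistencies. Assay methods differed by source, with transient luciferase assays in mammalian cell lines being common.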

OR10A2 (Homo sapiens) = target: T2, OR10A2 (Homo sapiens) (UniProt Q9H208)
T2 sequence (whole entry): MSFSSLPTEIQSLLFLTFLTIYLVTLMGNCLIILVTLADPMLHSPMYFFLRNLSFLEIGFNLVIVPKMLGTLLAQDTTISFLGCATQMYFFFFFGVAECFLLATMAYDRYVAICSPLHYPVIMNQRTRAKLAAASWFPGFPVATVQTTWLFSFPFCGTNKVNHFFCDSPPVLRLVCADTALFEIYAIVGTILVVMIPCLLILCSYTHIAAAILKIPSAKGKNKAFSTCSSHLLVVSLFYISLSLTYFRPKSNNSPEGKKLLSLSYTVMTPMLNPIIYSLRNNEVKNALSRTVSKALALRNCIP
Outline: as §1

OR10A3 (Homo sapiens) = target: T3, OR10A3 (Homo sapiens) (UniProt P58181)
T3 sequence (whole entry): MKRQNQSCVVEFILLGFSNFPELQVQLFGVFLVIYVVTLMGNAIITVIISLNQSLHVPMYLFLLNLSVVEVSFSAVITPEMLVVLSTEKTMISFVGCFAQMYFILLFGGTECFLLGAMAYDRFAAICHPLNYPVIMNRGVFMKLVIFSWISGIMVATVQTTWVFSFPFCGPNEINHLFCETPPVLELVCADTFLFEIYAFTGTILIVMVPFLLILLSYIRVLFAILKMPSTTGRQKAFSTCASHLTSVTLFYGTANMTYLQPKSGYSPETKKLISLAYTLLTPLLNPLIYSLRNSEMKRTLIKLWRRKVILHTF
Outline: as §1

OR10A4 (Homo sapiens) = target: T4, OR10A4 (Homo sapiens) (UniProt Q9H209)
T4 sequence (whole entry): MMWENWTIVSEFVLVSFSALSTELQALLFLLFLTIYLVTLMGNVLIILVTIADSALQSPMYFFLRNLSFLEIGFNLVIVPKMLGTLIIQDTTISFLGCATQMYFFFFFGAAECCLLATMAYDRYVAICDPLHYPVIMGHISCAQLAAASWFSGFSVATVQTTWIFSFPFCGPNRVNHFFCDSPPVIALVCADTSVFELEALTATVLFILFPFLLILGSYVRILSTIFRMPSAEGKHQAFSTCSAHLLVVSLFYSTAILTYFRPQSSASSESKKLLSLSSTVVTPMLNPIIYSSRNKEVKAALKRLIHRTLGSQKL
Outline: as §1

OR10A5 (Homo sapiens) = target: T5, OR10A5 (Homo sapiens) (UniProt Q9H207)
T5 sequence (whole entry): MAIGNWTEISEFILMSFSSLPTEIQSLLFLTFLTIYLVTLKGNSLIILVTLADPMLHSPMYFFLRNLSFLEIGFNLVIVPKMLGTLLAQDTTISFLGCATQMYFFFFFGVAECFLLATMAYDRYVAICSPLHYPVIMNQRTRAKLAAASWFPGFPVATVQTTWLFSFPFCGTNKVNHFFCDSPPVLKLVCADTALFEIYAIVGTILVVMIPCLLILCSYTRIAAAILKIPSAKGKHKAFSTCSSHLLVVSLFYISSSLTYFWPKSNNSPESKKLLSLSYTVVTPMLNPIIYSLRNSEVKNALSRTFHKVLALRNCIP
Outline: as §1

OR10A6 (Homo sapiens) = target: T6, OR10A6 (Homo sapiens) (UniProt Q8NH74)
T6 sequence (whole entry): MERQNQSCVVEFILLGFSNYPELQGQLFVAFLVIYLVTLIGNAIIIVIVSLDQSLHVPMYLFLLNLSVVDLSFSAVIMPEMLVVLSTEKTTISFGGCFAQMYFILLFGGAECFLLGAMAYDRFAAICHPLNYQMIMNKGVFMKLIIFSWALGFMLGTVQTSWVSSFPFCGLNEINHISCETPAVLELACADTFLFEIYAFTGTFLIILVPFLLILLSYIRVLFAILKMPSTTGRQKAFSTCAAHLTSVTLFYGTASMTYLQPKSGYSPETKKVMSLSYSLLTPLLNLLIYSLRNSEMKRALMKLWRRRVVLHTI
Outline: as §1

OR10A7 (Homo sapiens) = target: T7, OR10A7 (Homo sapiens) (UniProt Q8NGE5)
T7 sequence (whole entry): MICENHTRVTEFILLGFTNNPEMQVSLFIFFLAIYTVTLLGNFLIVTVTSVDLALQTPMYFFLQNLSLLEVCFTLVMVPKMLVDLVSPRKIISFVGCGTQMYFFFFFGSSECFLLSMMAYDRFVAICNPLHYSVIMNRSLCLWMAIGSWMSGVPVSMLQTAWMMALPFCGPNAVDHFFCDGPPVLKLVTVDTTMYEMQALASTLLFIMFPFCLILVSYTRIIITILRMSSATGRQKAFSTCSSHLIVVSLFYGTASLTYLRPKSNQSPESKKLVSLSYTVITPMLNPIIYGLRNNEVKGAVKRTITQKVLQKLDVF
Outline: as §1

OR10AD1 (Homo sapiens) = target: T8, OR10AD1 (Homo sapiens) (UniProt Q8NGE0)
T8 sequence (whole entry): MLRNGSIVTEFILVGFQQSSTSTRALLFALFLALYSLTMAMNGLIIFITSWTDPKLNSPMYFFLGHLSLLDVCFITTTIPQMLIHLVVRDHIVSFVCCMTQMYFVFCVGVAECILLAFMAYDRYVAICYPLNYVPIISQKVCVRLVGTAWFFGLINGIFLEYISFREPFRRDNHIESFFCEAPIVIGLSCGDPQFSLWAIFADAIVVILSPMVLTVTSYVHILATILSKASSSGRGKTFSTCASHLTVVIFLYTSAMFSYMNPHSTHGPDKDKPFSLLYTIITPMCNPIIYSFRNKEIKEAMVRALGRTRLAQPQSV
Outline: as §1

OR10AG1 (Homo sapiens) = target: T9, OR10AG1 (Homo sapiens) (UniProt Q8NH19)
T9 sequence (whole entry): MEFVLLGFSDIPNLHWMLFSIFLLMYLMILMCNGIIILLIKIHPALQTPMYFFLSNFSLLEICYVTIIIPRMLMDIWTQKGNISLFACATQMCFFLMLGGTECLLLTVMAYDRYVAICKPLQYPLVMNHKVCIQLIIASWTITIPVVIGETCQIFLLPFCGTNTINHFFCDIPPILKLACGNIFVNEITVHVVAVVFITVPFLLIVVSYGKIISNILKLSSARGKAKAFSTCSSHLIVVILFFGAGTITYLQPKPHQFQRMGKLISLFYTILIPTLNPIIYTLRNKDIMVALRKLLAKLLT
Outline: as §1

OR10C1 (Homo sapiens) = target: T10, OR10C1 (Homo sapiens) (UniProt Q96KK4)
T10 sequence (whole entry): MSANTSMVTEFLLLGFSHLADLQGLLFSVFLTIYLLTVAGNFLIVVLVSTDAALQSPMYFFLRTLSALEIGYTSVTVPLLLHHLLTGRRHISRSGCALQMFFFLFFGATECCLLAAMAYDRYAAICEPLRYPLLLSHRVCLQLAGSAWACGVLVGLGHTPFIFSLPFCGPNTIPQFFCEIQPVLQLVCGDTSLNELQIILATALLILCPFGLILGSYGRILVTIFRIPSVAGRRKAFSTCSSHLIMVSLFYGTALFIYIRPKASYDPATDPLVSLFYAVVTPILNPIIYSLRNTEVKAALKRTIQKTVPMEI
Outline: as §1

OR10D3 (Homo sapiens) = target: T11, OR10D3 (Homo sapiens) (UniProt Q8NH80)
T11 sequence (whole entry): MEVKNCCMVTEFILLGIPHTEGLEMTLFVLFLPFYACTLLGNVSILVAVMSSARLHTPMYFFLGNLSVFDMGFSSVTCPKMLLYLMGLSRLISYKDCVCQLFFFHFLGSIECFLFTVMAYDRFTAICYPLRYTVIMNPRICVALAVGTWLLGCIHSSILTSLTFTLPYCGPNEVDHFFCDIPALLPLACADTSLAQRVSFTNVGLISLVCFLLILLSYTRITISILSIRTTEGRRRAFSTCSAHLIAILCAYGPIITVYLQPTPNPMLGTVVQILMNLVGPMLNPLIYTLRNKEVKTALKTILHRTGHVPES
Outline: as §1

Measured: odorant receptor agonist call;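 also: active if original authors judged signal statistically different from baseline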

O=C1CCCCCCCCC1
inactive: O5AN1

CCCCCC(S)C(C)CO (stereo unspecified)
not listed: O5AN1
inactive: all other assays above
